# PP5 inh – inhibitors of human protein phosphatase 5 (PP5). P53041. purified PP5c, OMFP substrate fluorescence. inhibition, % at 6.7 µM. 320,000 tested, 0.18% active. AID 1987;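 active means inhibition above the campaign's mean inhibition across all tested compounds plus 3 SD, cut at about 9.5% in these data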
# Target sequence (P53041 whole entry, looked up): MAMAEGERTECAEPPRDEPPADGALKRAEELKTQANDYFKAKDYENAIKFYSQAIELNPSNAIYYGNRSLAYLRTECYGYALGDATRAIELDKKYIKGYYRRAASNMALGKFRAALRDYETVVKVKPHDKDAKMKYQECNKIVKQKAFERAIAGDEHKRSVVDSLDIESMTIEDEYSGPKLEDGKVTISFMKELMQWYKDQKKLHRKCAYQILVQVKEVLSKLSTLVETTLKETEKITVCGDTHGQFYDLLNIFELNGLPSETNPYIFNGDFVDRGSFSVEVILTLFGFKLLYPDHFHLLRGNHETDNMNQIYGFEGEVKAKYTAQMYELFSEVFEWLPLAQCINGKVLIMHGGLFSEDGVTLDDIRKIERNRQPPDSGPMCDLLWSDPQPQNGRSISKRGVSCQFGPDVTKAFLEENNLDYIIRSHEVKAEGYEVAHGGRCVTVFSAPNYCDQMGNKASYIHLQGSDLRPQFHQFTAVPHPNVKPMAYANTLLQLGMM
# Scp-1 inhibitor – Scp-1 (human) phosphatase inhibition | Recombinant Scp1, phosphopeptide, malachite green phosphate absorbance | inhibition, % at 20 µM | AID 493091 | Q9GZU7 | 340,000 tested, 0.88% active;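 active means inhibition above about 50% at 20 µM, limit read from the data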
#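 Test system: SCP-1 phosphatase catalytic domain, residues 76-261 | Compound dosing: One concentration, 20 µM, with 1.0% DMSO | Schedule: 45 min room-temperature reaction, 5 min colour, 30 min stabiliser | Detection: Absorbance at 630 nm | Read-out basis: % inhibition of SCP-1 phosphate liberation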
# STEP inh – blocks human striatal-enriched tyrosine phosphatase. P54829. recombinant STEP, OMFP fluorogenic substrate, fluorescence. inhibition, % at 20 µM. 360,000 tested, 0.25% active. AID 588621;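 active means inhibition at 20 µM, scaled per plate between control wells, above about 37%, limit read from the data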
#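 Assay system: isolated STEP enzyme / Timing: 20 min at room temperature, dark / Doses: 20 µM, 1% DMSO / Technique: fluorescence intensity, excitation 480 nm, emission 540 nm / Reagent: fluorogenic phosphatase substrate OMFP at 25 µM final / Measure: percent inhibition scaled to no-enzyme and uninhibited-enzyme controls, plate-pattern corrected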
# LMPTP block – LMPTP (human) inhibition | AID 651560 | 360,000 tested, 0.22% active | recombinant LMPTP-A, OMFP fluorogenic substrate, fluorescence intensity | P24666 | inhibition, % at 20 µM;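 active means compounds that cut the enzyme signal by at least half of the control window in the single-dose screen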
# Target sequence (P24666 whole entry, looked up): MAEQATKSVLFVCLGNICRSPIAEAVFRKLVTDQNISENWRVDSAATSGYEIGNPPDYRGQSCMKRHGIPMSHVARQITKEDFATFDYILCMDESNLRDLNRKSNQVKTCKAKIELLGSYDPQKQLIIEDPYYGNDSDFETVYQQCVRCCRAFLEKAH
#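 Assay system: LMPTP-A, protein tyrosine phosphatase of low molecular weight / Medium: pH 6.0 Bis-Tris buffer with DTT and Triton X-100 / Schedule: 50 min enzyme reaction at room temperature, protected from light / Measured by: endpoint fluorescence intensity from OMFP dephosphorylation / Read-out basis: % inhibition relative to no-enzyme and uninhibited control wells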
# PP1 counter – PP1-alpha (human) inhibition in PP5 counter-screen; P62136; purified PP1alpha, OMFP fluorescence; inhibition, % at 6.7 µM; 320,000 tested, 0.9% active; AID 2235;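 active means inhibition above the mean inhibition of all tested compounds plus 3 SD, computed separately for each screening campaign, cut at about 15% in these data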
# Scp-1 conf – Scp-1 (human) inhibition, single-dose confirmed; shares compounds with Scp-1 inhibitor; recombinant SCP-1 catalytic domain, phosphate release, malachite green absorbance; inhibition, % at 20 µM; 2,500 tested, 61% active
# Scp-1 MG ctr – counter-screen for Scp-1 inhibitors: colorimetric interference; shares compounds with Scp-1 inhibitor; Colorimetric interference counterscreen, malachite green absorbance 630 nm; apparent inhibition (interference), % at 20 µM; 2,500 tested, under 10 active;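 further: compounds added after enzyme reaction finished so only phosphate colour detection is probed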
# Scp1 DSF – Scp-1 (human) binding by thermal shift. Recombinant SCP1, Sypro Orange thermal shift Tm. AID 540329. 1,500 tested, 25% active. thermal shift relative to vanadate control, % at 40 µM. shares compounds with Scp-1 inhibitor;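 active means substances whose mean melting-temperature shift, as a percentage of the reference inhibitor's shift, reaches about 5.3%, limit read from the data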
# Hits are given with their value; 0 = inactive; - = no result shown. Most compounds without a hit are left out; they make up all but 1.9% or so of the library.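 How the source made its calls, unless noted: active means inhibition of at least 30% at 20 µM; inactive means the rest.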
SMILES,PP5 inh,Scp-1 inhibitor,STEP inh,LMPTP block,PP1 counter,Scp-1 conf,Scp-1 MG ctr,Scp1 DSF
Nc1cc(=O)[nH]c(SCC(=O)Nc2cc(Cl)cc(Cl)c2)n1,0,0,0,0,0,0,0,-
COc1ccccc1CN1CCN(Cc2nc(Cc3ccccc3)no2)CC1,0,0,0,0,0,-,-,-
C=CCc1cc(/C=C/c2nc(O)c([N+](=O)[O-])c(=O)[nH]2)cc(OC)c1O,0,63.7,0,0,0,58.5,0,11.1
O=C1NCCCC2c3c(cc(Br)c(O)c3Br)OC12N1CCCCC1 (stereo not drawn),0,57.1,0,0,0,0,0,-
C/C=C(\C)C(=O)NCCN1C2=NC[C@@H](Cc3ccccc3)N2C[C@@H]1Cc1ccc(OC)cc1,0,0,0,0,0,-,-,-
COc1ccc(C2C(C(=O)c3ccc(C)o3)=C(O)C(=O)N2c2cc(C)on2)cc1OC (stereo not drawn),0,0,0,0,0,-,-,-
C[n+]1ccc(C(=O)Nc2ccccc2Cl)cc1,0,98,0,0,0,90,0,0
NC(=S)n1[nH]c(-c2ccc([N+](=O)[O-])cc2)c(N=Nc2ccccc2[N+](=O)[O-])c1=O,-,63,0,0,-,38,0,10
O=C(c1cccnc1)N1CCC(Oc2ccc(C(=O)N3CCCCO3)cc2)CC1,0,69.3,0,0,0,0,0,-
Cc1cccc(N2CCN(c3ccc(NC(=O)/C=C(/C(=O)O)c4ccccc4)cc3)CC2)c1,0,58.0,0,0,0,71.5,0,0
C[C@H](CO)N1C[C@H](C)[C@@H](CN(C)S(C)(=O)=O)Oc2c(NC(=O)c3ccncc3)cccc2C1=O,-,54.9,0,0,-,0,0,-
Cn1c(NNC(=O)c2cccc3ccccc23)cc(=O)n(C)c1=O,0,0,0,0,0,0,0,-
Fc1ccc(Sc2ccccc2CNC2=NCCN2)cc1,0,52,0,0,0,84,0,0
O=C(Cn1nnc(-c2ccccc2)n1)NNC(=O)c1ccccc1,0,0,0,0,0,-,-,-
O=C1NC(=S)NC1=Cc1ccco1,-,58.8,0,0,-,54.1,0,0
CNc1snc(C)c1C(=O)OCC(=O)N(C)Cc1ccccc1,0,0,0,0,0,-,-,-
COc1ccc(NC(=O)c2c3c(nc4ccccc24)CCC3)cc1S(=O)(=O)N1CCOCC1,0,80.8,0,0,0,58.5,0,10.6
CCC(C(=O)NCCC1=CCCCC1)c1ccccc1 (stereo not drawn),0,0,0,0,0,-,-,-
Cc1cccc(N2NC(=O)/C(=C/c3ccc(-c4ccc(Cl)c(C(=O)O)c4)o3)C2=O)c1,-,71.3,0,0,-,55.6,0,12.0
Cc1ccc(CN2C(=O)N/C(=C\c3cccn3-c3cccc(C(=O)O)c3)C2=O)cc1,0,64.1,0,0,0,57.2,0,0
CN(C)CCN(C(=O)c1ccc2c(c1)OCCO2)c1nc2c(Cl)cccc2s1,0,0,0,0,0,-,-,-
Cc1nnc(SCC2=C(C(=O)O)N3C(=O)C(NC(=O)Cn4nc(C(F)F)cc4C)C3SC2)s1 (stereo not drawn),0,70,0,0,0,52,0,0
CC(=O)c1ccc(-n2c(-c3cc(-c4ccco4)[nH]n3)n[nH]c2=S)cc1,0,0,0,0,0,-,-,-
O=C(Nc1ccc2nc(-c3cccs3)[nH]c2c1)c1cccs1,0,0,0,0,0,-,-,-
CCOc1ccccc1C(O)C1=CC(=O)c2ccccc2C1=O (stereo not drawn),-,74.7,0,0,-,54.1,0,14.3
SMILES,PP5 inh,Scp-1 inhibitor,STEP inh,LMPTP block,PP1 counter,Scp-1 conf,Scp-1 MG ctr,Scp1 DSF
O=C1NC(=O)/C(=C/c2ccco2)N1,0,0,0,0,0,-,-,-
COc1ccc(N(CC(=O)N2CCCC2)S(=O)(=O)c2ccc(NC(C)=O)cc2)cc1,0,0,0,0,0,-,-,-
N#C/C(=C\c1ccc(OC(=O)c2cccs2)cc1)c1nc2ccccc2[nH]1,0,51.5,0,0,0,82.5,0,0
Cc1ccc(NC(=O)CS(=O)CC(=O)Nc2ccc(N3CCOCC3)cc2)cc1Cl (stereo not drawn),0,96.9,0,0,0,69.7,0,0
CCN(CC)S(=O)(=O)c1cc(NC(=O)C2CC(=O)N(Cc3ccccc3)C2)ccc1Cl (stereo not drawn),0,0,0,0,0,0,0,-
O=C(O)CCCCCNC(=O)/C=C/c1ccco1,0,0,0,0,0,-,-,-
O=C(CCc1nnc(-c2ccsc2)o1)NCc1ccccc1OC(F)(F)F,0,0,0,0,0,-,-,-
O=C(CCS(=O)(=O)c1ccc(Br)cc1)NCCC1=CCCCC1,0,63,0,0,0,72,0,0
O=C(CC1OC(=O)c2ccccc21)NNC(=O)c1ccc(F)cc1 (stereo not drawn),0,0,0,0,0,0,0,-
O=C(NN=C1CCCC1)c1cc(O)cc(O)c1,0,52.0,0,0,0,53.5,0,0
CCn1cc(S(=O)(=O)c2ccc(C)cc2)c(=O)c2cc(F)c(N3CCN(C)CC3)cc21,0,60.5,0,0,0,0,0,-
Cc1ccc(C)c(S(=O)(=O)Nc2ccc3oc(C)c(C(=O)O)c3c2)c1,0,70.5,63.9,0,0,64.5,0,12.4
NC1=NC(=O)/C(=C/c2ccccc2OS(=O)(=O)c2ccccc2)S1,0,0,0,0,0,-,-,-
CCCCc1ccc(S(=O)(=O)Nc2cc(C)on2)cc1,0,70,0,0,0,0,0,-
CC(=O)Nc1cccc(-c2cn3ccccc3n2)c1,0,0,0,0,0,-,-,-
Cn1nnnc1Sc1ncnc2scc(-c3cccs3)c12,0,58.2,-,-,0,0,0,-
CC[N+](CC)(CC)CCOc1ccc(/C=C/c2ccccc2)cc1,0,74,0,0,0,50,0,0
COc1ccc(OCC(=O)N2CCN(c3cccc(C(F)(F)F)c3)CC2)cc1,0,0,0,0,0,-,-,-
COc1ccccc1CNC(=O)C1CC(c2ccccc2F)=NO1 (stereo not drawn),0,0,0,0,0,-,-,-
O=C(COC(=O)c1c2c(nc3ccccc13)/C(=C\c1ccco1)CC2)NC1CCCC1,-,90.7,0,65.2,-,61.0,0,15.1
